Assays:
Plasma = experiment: Anticoagulant activity in human plasma assessed as concentration required to double the prothrombin based clotting time after 30 seconds; format: functional
Procedure, shortened: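 Human plasma prothrombin-based clotting time; value is the inhibitor concentration that doubles the clotting time, averaged from two independent determinations.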

Coagulation factor X = Coagulation factor X (Homo sapiens, UniProt P00742)
Rattus norvegicus [1] = experiment: Anticoagulant activity against Sprague-Dawley rat arterial thrombosis model induced by topical application of Fecl2; format: functional
Procedure, shortened: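 Rat carotid artery thrombosis: vehicle (PEG-400) or compound given by 1 mL/kg gavage at 0 min (5, 10, 15, 30 mg/kg; n = 5, 6, 6, 4; vehicle n = 8), with aspirin 10 mg/kg iv 15 min before FeCl2. Rats anesthetized at 30 min. 50% FeCl2 applied topically at 60 min for 10 min. Thrombus weight taken 1 h later. ANOVA with Dunnett's test.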

Rattus norvegicus [2] = experiment: Ex vivo anticoagulant activity in Sprague-Dawley rat assessed as prolongation of prothrombin time at 30mg/kg, id after 120 mins; format: functional
Procedure, shortened: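 Anesthetized rats dosed intraduodenally at 30 mg/kg in 10% ethanol/90% PEG300, then a saline flush. Arterial blood drawn into 3.8% Na-citrate (1/10, v/v) before dosing and at 30, 60, 90 and 120 min. Ex vivo prothrombin time measured on a micro coagulation analyzer using Thromboplastin-C reagent.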

Cytochrome P450 2C19 = Cytochrome P450 2C19 (Homo sapiens, UniProt P33261); experiment: Inhibition of CYP2C19; format: ADME
Cytochrome P450 2C9 = Cytochrome P450 2C9 (Homo sapiens, UniProt P11712); experiment: Inhibition of CYP2C9; format: ADME
Cytochrome P450 3A4 = Cytochrome P450 3A4 (Homo sapiens, UniProt P08684); experiment: Inhibition of CYP3A4 using BFC as a substrate; format: ADME
Sequence of Cytochrome P450 3A4 (P08684 whole entry): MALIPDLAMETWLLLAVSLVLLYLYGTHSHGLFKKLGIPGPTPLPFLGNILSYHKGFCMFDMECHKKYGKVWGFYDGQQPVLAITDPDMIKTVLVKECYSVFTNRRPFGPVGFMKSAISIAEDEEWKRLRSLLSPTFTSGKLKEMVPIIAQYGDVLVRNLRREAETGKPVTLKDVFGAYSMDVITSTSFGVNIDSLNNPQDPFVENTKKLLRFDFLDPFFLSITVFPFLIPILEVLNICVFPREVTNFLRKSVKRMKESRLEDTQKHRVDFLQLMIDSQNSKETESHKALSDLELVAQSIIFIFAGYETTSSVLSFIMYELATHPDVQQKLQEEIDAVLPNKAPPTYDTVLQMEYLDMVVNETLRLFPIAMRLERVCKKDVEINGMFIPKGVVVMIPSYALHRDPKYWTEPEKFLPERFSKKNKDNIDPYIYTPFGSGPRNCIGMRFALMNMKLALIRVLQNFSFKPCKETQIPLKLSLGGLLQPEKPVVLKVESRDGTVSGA

Sequence of Cytochrome P450 2C9 (P11712 whole entry): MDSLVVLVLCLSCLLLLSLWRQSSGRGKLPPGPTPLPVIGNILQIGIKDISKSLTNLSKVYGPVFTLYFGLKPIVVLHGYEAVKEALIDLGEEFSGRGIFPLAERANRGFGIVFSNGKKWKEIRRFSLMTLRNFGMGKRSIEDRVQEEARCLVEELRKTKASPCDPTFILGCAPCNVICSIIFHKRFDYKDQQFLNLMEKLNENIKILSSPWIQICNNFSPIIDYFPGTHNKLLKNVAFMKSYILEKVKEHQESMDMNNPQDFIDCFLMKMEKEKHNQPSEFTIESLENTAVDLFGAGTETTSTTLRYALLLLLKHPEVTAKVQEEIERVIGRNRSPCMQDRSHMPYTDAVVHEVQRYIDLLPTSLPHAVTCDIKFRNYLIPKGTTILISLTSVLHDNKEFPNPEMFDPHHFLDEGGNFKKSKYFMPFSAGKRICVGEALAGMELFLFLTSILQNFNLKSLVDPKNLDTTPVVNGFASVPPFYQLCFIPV
Sequence of Cytochrome P450 2C19 (P33261 whole entry): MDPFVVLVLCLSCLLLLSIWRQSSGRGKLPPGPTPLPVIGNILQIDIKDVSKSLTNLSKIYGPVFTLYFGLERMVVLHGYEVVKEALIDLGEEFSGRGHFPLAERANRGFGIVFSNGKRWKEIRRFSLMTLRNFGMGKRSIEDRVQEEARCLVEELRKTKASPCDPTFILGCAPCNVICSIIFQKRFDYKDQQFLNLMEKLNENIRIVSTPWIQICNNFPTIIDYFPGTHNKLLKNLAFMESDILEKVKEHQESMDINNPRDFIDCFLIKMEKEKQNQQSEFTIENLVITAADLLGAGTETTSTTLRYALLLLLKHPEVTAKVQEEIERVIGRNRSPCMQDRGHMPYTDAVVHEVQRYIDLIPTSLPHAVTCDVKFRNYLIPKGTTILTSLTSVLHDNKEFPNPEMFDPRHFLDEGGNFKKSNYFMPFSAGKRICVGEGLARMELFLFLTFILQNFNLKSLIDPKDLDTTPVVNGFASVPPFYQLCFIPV
Sequence of Coagulation factor X (P00742 41-179 limits assumed): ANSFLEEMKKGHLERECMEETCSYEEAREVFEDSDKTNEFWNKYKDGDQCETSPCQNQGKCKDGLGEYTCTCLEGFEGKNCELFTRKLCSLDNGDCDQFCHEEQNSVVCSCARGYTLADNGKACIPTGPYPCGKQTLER
Sequence of Coagulation factor X (P00742 235-488 limits assumed): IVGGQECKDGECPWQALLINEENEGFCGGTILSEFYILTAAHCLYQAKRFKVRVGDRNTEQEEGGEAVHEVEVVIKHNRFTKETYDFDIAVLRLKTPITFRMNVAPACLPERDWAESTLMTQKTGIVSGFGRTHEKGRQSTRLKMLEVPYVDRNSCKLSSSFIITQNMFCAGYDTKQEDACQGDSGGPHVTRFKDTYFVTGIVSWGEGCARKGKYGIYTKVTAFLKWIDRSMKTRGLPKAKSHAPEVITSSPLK

Row | SMILES | Activity (Plasma) [µM] | IC50 (Coagulation factor X) [µM] | other results
1 | Cc1cc2cc(N/C(=N\C(=O)c3cccc(C(N)=O)c3)N[C@H]3CCCCN(CC(=O)N4CCCC4)C3=O)ccc2o1 | 7 | 0.018 | 
2 | Cc1cc2cc(N/C(=N\C(=O)c3cnccn3)N[C@H]3CCCCN(CC(=O)N4CCCC4)C3=O)ccc2o1 | 18 |  | 
3 | CC(=O)/N=C(\Nc1ccc2oc(C)cc2c1)N[C@H]1CCCCN(CC(=O)N2CCCC2)C1=O | 70 |  | 
4 | Cc1cc2cc(N/C(=N\C(=O)c3cccc(Cl)c3)N[C@H]3CCCCN(CC(=O)N4CCCC4)C3=O)ccc2o1 | >50 |  | 
5 | Cc1cc2cc(N/C(=N\C(=O)c3ccoc3)N[C@H]3CCCCN(CC(=O)N4CCCC4)C3=O)ccc2o1 | 33 |  | 
6 | Cc1cc2cc(/N=C(/NC#N)N[C@H]3CCCCN(CC(=O)N4CCCC4)C3=O)ccc2o1 | 32 |  | fold change (FC) (Rattus norvegicus [1]): ≥ 1.8; fold change (FC) (Rattus norvegicus [2]): >=1.8
7 | Cc1cc2cc(N/C(=N\C(N)=O)N[C@H]3CCCCN(CC(=O)N4CCCC4)C3=O)ccc2o1 | 60 |  | 
8 | Cc1cc2cc(N/C(=N\C(=O)c3ccsc3)N[C@H]3CCCCN(CC(=O)N4CCCC4)C3=O)ccc2o1 | 19 |  | 
9 | Cc1cc2cc(N/C(=N\S(N)(=O)=O)N[C@H]3CCCCN(CC(=O)N4CCCC4)C3=O)ccc2o1 | >50 | 0.012 | 
10 | Cc1cc2cc(N/C(=N\C(=O)c3nnn(C)n3)N[C@H]3CCCCN(CC(=O)N4CCCC4)C3=O)ccc2o1 | 28 |  | 
11 | Cc1cc2cc(N/C(=N\C(=O)c3ccc(C(N)=O)nc3)N[C@H]3CCCCN(CC(=O)N4CCCC4)C3=O)ccc2o1 | 5.7 |  | IC50 (Cytochrome P450 2C19): 13 µM; IC50 (Cytochrome P450 2C9): 22 µM; IC50 (Cytochrome P450 3A4): 18 µM
12 | Cc1cc2cc(N/C(=N/[N+](=O)[O-])N[C@H]3CCCCN(CC(=O)N4CCCC4)C3=O)ccc2o1 | >50 | 0.025 | 
13 | COC(=O)c1ccc(C(=O)/N=C(\Nc2ccc3oc(C)cc3c2)N[C@H]2CCCCN(CC(=O)N3CCCC3)C2=O)nc1 | 16 |  | 
14 | Cc1ccc(C(=O)/N=C(\Nc2ccc3oc(C)cc3c2)N[C@H]2CCCCN(CC(=O)N3CCCC3)C2=O)cn1 | 12 |  | IC50 (Cytochrome P450 2C19): 27 µM; IC50 (Cytochrome P450 2C9): 9 µM; IC50 (Cytochrome P450 3A4): 7 µM
15 | CCOC(=O)/N=C(\Nc1ccc2oc(C)cc2c1)N[C@H]1CCCCN(CC(=O)N2CCCC2)C1=O | 34 |  | 
16 | Cc1cc2cc(N/C(=N\C(=O)c3ccc(C(=O)O)cc3)N[C@H]3CCCCN(CC(=O)N4CCCC4)C3=O)ccc2o1 | 5 |  | 
17 | Cc1cc2cc(N/C(=N\S(C)(=O)=O)N[C@H]3CCCCN(CC(=O)N4CCCC4)C3=O)ccc2o1 | 60 | 0.01 | 

Row | SMILES | Activity (Plasma) [µM] | IC50 (Coagulation factor X) [µM] | other results
18 | Cc1cc2cc(N/C(=N\C(=O)c3ccc(Cl)nc3)N[C@H]3CCCCN(CC(=O)N4CCCC4)C3=O)ccc2o1 | 14 |  | IC50 (Cytochrome P450 2C19): 22 µM; IC50 (Cytochrome P450 2C9): 12 µM; IC50 (Cytochrome P450 3A4): 8 µM
19 | Cc1cc2cc(N/C(=N\C(=O)c3ccc(C(=O)O)nc3)N[C@H]3CCCCN(CC(=O)N4CCCC4)C3=O)ccc2o1 | 6.8 |  | IC50 (Cytochrome P450 2C19): 47 µM; IC50 (Cytochrome P450 2C9): 122 µM; IC50 (Cytochrome P450 3A4): 87 µM
20 | CNC(=O)c1ccc(C(=O)/N=C(\Nc2ccc3oc(C)cc3c2)N[C@H]2CCCCN(CC(=O)N3CCCC3)C2=O)cn1 | 3 |  | IC50 (Cytochrome P450 2C19): 12 µM; IC50 (Cytochrome P450 2C9): 24 µM; IC50 (Cytochrome P450 3A4): 18 µM
21 | Cc1cc2cc(N/C(=N\C(=O)c3ccccc3)N[C@H]3CCCCN(CC(=O)N4CCCC4)C3=O)ccc2o1 | 48 |  | 
22 | COC(=O)c1ccc(C(=O)/N=C(\Nc2ccc3oc(C)cc3c2)N[C@H]2CCCCN(CC(=O)N3CCCC3)C2=O)cc1 | 18 |  | 
23 | Cc1cc2cc(N/C(=N\C(=O)c3ccc(C(N)=O)cc3)N[C@H]3CCCCN(CC(=O)N4CCCC4)C3=O)ccc2o1 | 5 | 0.003 | fold change (FC) (Rattus norvegicus [1]): >=3.6
24 | Cc1cc2cc(N/C(=N\C(=O)c3cnn(C)c3)N[C@H]3CCCCN(CC(=O)N4CCCC4)C3=O)ccc2o1 | 11 |  | 
25 | Cc1cc2cc(N/C(=N\C(=O)c3ccc(C(=O)N(C)C)cc3)N[C@H]3CCCCN(CC(=O)N4CCCC4)C3=O)ccc2o1 | 4 | 0.003 | fold change (FC) (Rattus norvegicus [1]): >=3.6
26 | COC(=O)c1cccc(C(=O)/N=C(\Nc2ccc3oc(C)cc3c2)N[C@H]2CCCCN(CC(=O)N3CCCC3)C2=O)c1 | 41 | 0.005 | 
27 | Cc1cc2cc(N/C(=N\C(=O)c3ccncc3)N[C@H]3CCCCN(CC(=O)N4CCCC4)C3=O)ccc2o1 | 16 |  | 
28 | Cc1cc2cc(/N=C(/NC(=O)c3cccnc3)N[C@H]3CCCCN(CC(=O)N4CCCC4)C3=O)ccc2o1 | 7 |  | IC50 (Cytochrome P450 2C19): 8 µM; IC50 (Cytochrome P450 2C9): 10 µM; IC50 (Cytochrome P450 3A4): 0.3 µM; fold change (FC) (Rattus norvegicus [2]): >=3.2
29 | Cc1cc2cc(N/C(=N\C(=O)c3cccc(C(=O)N(C)C)c3)N[C@H]3CCCCN(CC(=O)N4CCCC4)C3=O)ccc2o1 | 8 | 0.01 | 
30 | Cc1cc2cc(N/C(=N\C(=O)N(C)C)N[C@H]3CCCCN(CC(=O)N4CCCC4)C3=O)ccc2o1 | 55 |  | 
31 | Cc1cc2cc(N/C(=N\S(=O)(=O)c3ccccc3)N[C@H]3CCCCN(CC(=O)N4CCCC4)C3=O)ccc2o1 | >50 | 0.024 | 
32 | Cc1cc2cc(N/C(=N\C(=O)c3cncc(C(N)=O)c3)N[C@H]3CCCCN(CC(=O)N4CCCC4)C3=O)ccc2o1 | 7 |  | IC50 (Cytochrome P450 2C19): 37 µM; IC50 (Cytochrome P450 2C9): 10 µM; IC50 (Cytochrome P450 3A4): 0.4 µM
33 | Cc1cc2cc(N/C(=N\C(=O)c3ccc[n+]([O-])c3)N[C@H]3CCCCN(CC(=O)N4CCCC4)C3=O)ccc2o1 | 3 | 0.01 | IC50 (Cytochrome P450 2C19): 128 µM; IC50 (Cytochrome P450 2C9): 122 µM; IC50 (Cytochrome P450 3A4): 0.9 µM

From ChEMBL document CHEMBL1156750 (Bioorg Med Chem Lett, 2009)
